# Assay results published in ChEMBL document CHEMBL4680124, “2-Styryl-4-aminoquinazoline derivatives as potent DNA-cleavage, p53-activation and in vivo effective anticancer agents” (Eur J Med Chem, 2020).
# pIC50: −log10 of the molar value. Activity calls are given as the source filed them. The rule behind the calls is not given here.
# Assays:
# PC-3 = experiment: Cytotoxicity against human PC-3 cells assessed as reduction in cell viability preincubated for 48 hrs and measured after 4 hrs by MTT assay; type: functional, cell-based
# MGC-803 [1] = experiment: Induction of apoptosis in human MGC-803 cells assessed as decrease in Bcl-2 expression at 5 uM measured after 24 hrs by Western blot analysis; type: functional, cell-based
# Procedure, shortened: (§1)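 MGC-803 cells (2×10^6) plated overnight, then treated for 24 h at 0.5, 1.0 or 2.5 µM (test agent) or 5.0 µM (comparator). Whole-cell lysates separated by SDS-PAGE, transferred to PVDF and probed with primary antibodies. AP-linked anti-rabbit IgG, ECL detection, β-actin loading control. Representative of three experiments.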
# MGC-803 [2] = experiment: Induction of apoptosis in human MGC-803 cells assessed as decrease in Bcl-xL expression at 5 uM measured after 24 hrs by Western blot analysis; type: functional, cell-based; procedure, shortened: as §1
# MGC-803 [3] = experiment: Induction of apoptosis in human MGC-803 cells assessed as decrease in Bak expression at 5 uM measured after 24 hrs by Western blot analysis; type: functional, cell-based; procedure, shortened: as §1
# PLC-PRF-5 = experiment: Antitumor activity against human PLC/PRF/5 cells xenografted in mouse assessed as tumor growth inhibition at 30 mg/kg; type: functional; details: read-out: TGI
# T-24 = experiment: Cytotoxicity against human T-24 cells […] assessed as reduction in cell viability preincubated for 48 hrs and measured after 4 hrs by MTT assay; type: functional, cell-based
# DU-145 = experiment: Cytotoxicity against human DU145 cells expressing mutant type p53 assessed as reduction in cell viability preincubated for 48 hrs and measured after 4 hrs by MTT assay; type: functional, cell-based
# Procedure, shortened: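 MTT assay. Cells grown in DMEM (T24, MGC-803, A549, HL-7702), RPMI-1640 (DU145) or DMEM-F12 (PC-3), each with 10% FBS. Exposed to 1.25–20 µM in medium with 1% DMSO for 48 h, then MTT for 4 h. Formazan dissolved in DMSO and read at 570 nm. Five wells per concentration; means ± SD of independent repeats.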
# MGC-803 [4] = experiment: Induction of apoptosis in human MGC-803 cells assessed as increase in Bax expression at 5 uM measured after 24 hrs by Western blot analysis; type: functional, cell-based; procedure, shortened: as §1
# MGC-803 [5] = experiment: Cytotoxicity against human MGC-803 cells expressing mutant type p53 assessed as reduction in cell viability preincubated for 48 hrs and measured after 4 hrs by MTT assay; type: functional, cell-based
# MGC-803 [6] = experiment: Induction of apoptosis in human MGC-803 cells assessed as increase in Bim expression at 5 uM measured after 24 hrs by Western blot analysis; type: functional, cell-based
# Procedure, shortened: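 MGC-803 cells (2×10^6) cultured overnight, then exposed 24 h to 0.5, 1.0 or 2.5 μM, or 5.0 μM for the reference agent. Lysates were resolved by SDS-PAGE, transferred to PVDF and probed with primary antibodies. Detection used AP-linked anti-rabbit IgG and ECL. β-actin served as loading control.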
# A549 = experiment: Cytotoxicity against human A549 cells expressing wild type p53 assessed as reduction in cell viability preincubated for 48 hrs and measured after 4 hrs by MTT assay; type: functional, cell-based
# L02 = experiment: Cytotoxicity against human HL-7702 cells expressing wild type p53 assessed as reduction in cell viability preincubated for 48 hrs and measured after 4 hrs by MTT assay; type: functional, cell-based
# Mus musculus = experiment: Toxicity against BALB/c nude mouse xenografted with human MGC-803 cells assessed as body weight at 10 mg/kg, ip administered every 2 days and measured 3 times per week for 16 days; type: organism-based; details: in vivo, 384 h, time 16 day
# Procedure, shortened: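 Male BALB/c nude mice, 6 weeks old, received 5×10^6 MGC-803 cells subcutaneously in the flank. At about 80 mm3, mice were randomized (n = 6/group). They were dosed i.p. every 2 days with vehicle (5% DMSO in saline, v/v) or drug in DMSO/saline at 1.0 or 2.0 mg/mL. Body weight was recorded three times weekly; mean ± SD.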
# MGC-803 [7] = experiment: Antitumor activity against human MGC-803 cells xenografted in BALB/C nude mouse assessed as tumor growth inhibition at 10 mg/kg, ip administered every 2 days and measured 3 times per week; type: functional, organism-based; details: time 2.0 day
# Procedure, shortened: (§2)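 Male BALB/c nude mice, 6 weeks old, given 5×10^6 MGC-803 cells s.c. in the flank. When tumors reached about 80 mm3, mice were randomized (n = 6/group) and dosed i.p. every 2 days. Vehicle was 5% DMSO in saline. Drug solutions were 1.0 or 2.0 mg/mL (DMSO/saline). Tumor length and width plus body weight were measured three times weekly; volume = lw²/2. Mean ± SD.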
# MGC-803 [8] = experiment: Antitumor activity against human MGC-803 cells xenografted in BALB/C nude mouse assessed as tumor growth inhibition at 10 mg/kg, ip administered every 2 days and measured 3 times per week for 16 days; type: functional; design: scale not given: the % may be the effect or the level left; details: time 16 day; procedure, shortened: as §2
SMILES,pIC50 (PC-3),Activity (MGC-803 [1]),Activity (MGC-803 [2]),Activity (MGC-803 [3]),inhibition in vivo at 30 mg/kg (PLC-PRF-5) [%],pIC50 (T-24),pIC50 (DU-145),Activity (MGC-803 [4]),pIC50 (MGC-803 [5]),Activity (MGC-803 [6]),pIC50 (A549),pIC50 (L02),Activity (Mus musculus),Activity (MGC-803 [7]),Activity (MGC-803 [8]) [%]
COc1ccc(/C=C/c2nc(NCCCN(C)C)c3ccccc3n2)cc1,4.79,inactive,inactive,inactive,60,4.69,4.81,inactive,4.74,inactive,4.61,4.60,–,–,–
O=[N+]([O-])c1ccc(/C=C/c2nc(NCCN3CCCCC3)c3ccccc3n2)cc1,4.59,–,–,–,–,4.44,< 4.00,–,4.56,–,4.55,< 4.00,–,–,–
COc1cccc2c1C(=O)c1c(O)c3c(c(O)c1C2=O)C[C@@](O)(C(=O)CO)C[C@@H]3O[C@H]1C[C@H](N)[C@@H](O)[C@H](C)O1 [EPIRUBICIN],5.64,–,–,–,–,5.95,5.70,–,5.92,–,6.09,5.68,Non-Toxic,Active,67.2
O=[N+]([O-])c1ccc(/C=C/c2nc(NCCN3CCCCC3)c3cc(Cl)ccc3n2)cc1,< 4.00,–,–,–,–,4.46,< 4.00,–,4.70,–,4.39,< 4.00,–,–,–
COc1ccc(/C=C/c2nc(NCCN(C)C)c3ccccc3n2)cc1OC,< 4.00,–,–,–,–,< 4.00,< 4.00,–,< 4.00,–,< 4.00,< 4.00,–,–,–
CC(C)N(CCNc1nc(/C=C/c2ccc3c(c2)OCO3)nc2ccc(Cl)cc12)C(C)C,4.98,–,–,–,–,5.13,5.06,–,5.07,–,< 4.00,< 4.00,–,–,–
CC(C)N(CCNc1nc(/C=C/c2ccc([N+](=O)[O-])cc2)nc2ccccc12)C(C)C,< 4.00,–,–,–,–,4.85,< 4.00,–,4.54,–,< 4.00,5.05,–,–,–
CCN(CC)CCCNc1nc(/C=C/c2ccc3c(c2)OCO3)nc2ccc(Cl)cc12,< 4.00,–,–,–,–,5.01,< 4.00,–,4.89,–,< 4.00,< 4.00,–,–,–
CC(C)N(CCNc1nc(/C=C/c2ccc3c(c2)OCO3)nc2ccccc12)C(C)C,< 4.00,–,–,–,–,4.76,< 4.00,–,4.95,–,< 4.00,4.67,–,–,–
CN(C)CCCNc1nc(/C=C/c2ccc([N+](=O)[O-])cc2)nc2ccc(Cl)cc12,5.27,–,–,–,–,5.13,5.07,–,5.18,–,4.80,< 4.00,–,–,–
CCN(CC)CCCNc1nc(/C=C/c2ccc(OC)c(OC)c2)nc2ccccc12,< 4.00,–,–,–,–,< 4.00,< 4.00,–,< 4.00,–,< 4.00,< 4.00,–,–,–
CN(C)CCCNc1nc(/C=C/c2ccc([N+](=O)[O-])cc2)nc2ccccc12,< 4.00,–,–,–,–,5.04,4.61,–,4.80,–,4.23,4.67,–,–,–
COc1ccc(/C=C/c2nc(NCCN(C(C)C)C(C)C)c3cc(Cl)ccc3n2)cc1OC,< 4.00,–,–,–,–,4.83,< 4.00,–,4.81,–,< 4.00,< 4.00,–,–,–
COc1ccc(/C=C/c2nc(NCCN3CCCCC3)c3ccccc3n2)cc1OC,4.10,–,–,–,–,4.98,4.14,–,4.48,–,4.08,4.70,–,–,–
CN(C)CCNc1nc(/C=C/c2ccc3c(c2)OCO3)nc2ccccc12,< 4.00,–,–,–,–,4.18,< 4.00,–,< 4.00,–,< 4.00,4.24,–,–,–
CCN(CC)CCNc1nc(/C=C/c2ccc(OC)c(OC)c2)nc2ccc(Cl)cc12,< 4.00,–,–,–,–,4.91,< 4.00,–,4.78,–,< 4.00,4.04,–,–,–
